Measurements: ChEMBL document CHEMBL1125433, “Exploration of N-phosphonoalkyl-, N-phosphonoalkenyl-, and N-(phosphonoalkyl)phenyl-spaced alpha-amino acids as competitive N-methyl-D-aspartic acid antagonists” (J Med Chem, 1992)

Columns and labels:
[1] = organism: Rattus norvegicus; assay: In vitro antagonist activity by its ability to inhibit glutamate-induced accumulation of [45Ca2+]- in cultured rat cortical neurons.; format: functional
Summary of the method: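 Cortical neurons came from E18 Sprague-Dawley rat fetuses and were used 14-16 days after plating. Cells were held in Mg-free HBSS with 1.4 mM CaCl2, pH 7.4, at 37 °C and 5% CO2. They were exposed for 30 min to 100 µM L-glutamate (final) plus 45Ca2+ (2 µCi/mL) with test agent, then washed with saline, lysed in water and beta-counted. Baseline uptake without glutamate was subtracted. IC50 came from at least four half-log concentrations, with at least six replicates each.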

[2] = molecular target: Glutamate NMDA receptor; assay: Inhibitory activity evaluated by its ability to displace [3H]CPP from rat cortical membrane receptor at 10E-5 concentration of the compound
Summary of the method: (§1)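 Crude synaptic membranes from whole brain minus cerebellum and brainstem of male Long-Evans rats, treated with 0.01% Triton X-100 at 37 °C for 30 min and washed. Membranes (200-400 µg protein/mL) were incubated with 10 nM [3H]CPP in 50 mM Tris-HCl pH 7.6 for 15 min at 23 °C in triplicate. Bound ligand was separated by centrifugation and counted by liquid scintillation. Inhibition of specific binding was calculated as ((T−S)/T)×100.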

[3] = molecular target: T1, Glutamate NMDA receptor (Rattus norvegicus) (UniProt P35439+Q00959+Q00960+Q00961+Q62645+Q8VHN2+Q9R1M7); assay: Displacement of [3H]CPP from N-methyl-D-aspartate glutamate receptor of rat cortical membranes; format: cell membranes; parameters: concentration or dose not given beside the values; settings: Membrane, concentration not given here
Summary of the method: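 Membranes were crude synaptic membranes from whole brain, minus cerebellum and brainstem, of male Long-Evans rats. They were treated with 0.01% Triton X-100 (37 °C, 30 min) and washed in 50 mM Tris-HCl pH 7.6. Membranes (200-400 µg protein/mL) were incubated with 10 nM [3H]CPP for 15 min at 23 °C, in triplicate. Bound ligand was separated by centrifugation and counted by scintillation. IC50 was fitted by nonlinear least squares from four or more concentrations.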

[4] = molecular target: Glutamate NMDA receptor; assay: Inhibitory activity evaluated by its ability to displace [3H]CPP from N-methyl-D-aspartate glutamate receptor in rat cortical membranes at 10E-4 concentration of the compound; format: cell membranes
Summary of the method: (§2)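 Rat forebrain crude synaptic membranes were pretreated with Triton X-100 and washed in 50 mM Tris-HCl pH 7.6. Membranes (200-400 µg protein/mL) were incubated with 10 nM [3H]CPP and test agent for 15 min at 23 °C, in triplicate. Pellets were collected by centrifugation and counted. Percent inhibition = (T−S)/T×100, where T and S are specific binding without and with test agent.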

[5] = molecular target: T1, Glutamate NMDA receptor (Rattus norvegicus); assay: Inhibitory activity evaluated by its ability to displace [3H]CPP from NMDA receptor in rat cortical membranes at 10E-4 concentration of the compound; format: cell membranes; summary of the method: as §2
[6] = molecular target: Glutamate NMDA receptor; assay: Inhibitory activity evaluated by its ability to displace [3H]CPP from rat cortical membrane N-methyl-D-aspartate glutamate receptor at 10E-5 concentration of the compound; summary of the method: as §1
[7] = molecular target: Glutamate NMDA receptor; assay: Inhibitory activity evaluated by its ability to displace [3H]CPP from N-methyl-D-aspartate glutamate receptor in rat cortical membranes at 10E-5 concentration of the compound; format: cell membranes; summary of the method: as §2

Compound	IC50 [1] [µM]	inhibition [3] [%]	other results
NC(CCCP(=O)(O)O)C(=O)O (stereo unspecified)	6.1	–	–
NC(CCCCCP(=O)(O)O)C(=O)O (stereo unspecified) [AP-7]	30	–	–
O=C(O)CNCc1cccc(P(=O)(O)O)c1	–	–	inhibition [5]: 21%
O=C(O)CNCCCP(=O)(O)O	–	3	–
O=C(O)CNc1ccccc1P(=O)(O)O	–	27	–
O=C(O)CNCc1ccccc1CP(=O)(O)O	–	–	inhibition [5]: 21%
O=C(O)CNC/C=C/CP(=O)(O)O	16.7	–	IC50 [2]: 1 µM
O=C(O)CNc1ccccc1CCP(=O)(O)O	–	–	inhibition [5]: 0%
O=C(O)CNCCP(=O)(O)O	–	14	–
CC(NC/C=C\CP(=O)(O)O)C(=O)O (stereo unspecified)	–	–	IC50 [6]: 42.4 µM
O=C(O)CNCCCCP(=O)(O)O	–	17	–
O=C(O)CNCC/C=C\P(=O)(O)O	36	–	IC50 [6]: 2.25 µM
O=C(O)CNc1cccc(CCP(=O)(O)O)c1	–	0	–
O=C(O)C1CN(CP(=O)(O)O)CCN1 (stereo unspecified)	5.2	–	IC50 [2]: 0.065 µM

The next lines start with results.

IC50 [1] [µM]	inhibition [3] [%]	Compound	other results
2.4	–	O=C(O)C1CN(CCCP(=O)(O)O)CCN1 (stereo unspecified)	–
40	–	O=C(O)CNCc1cccc(CP(=O)(O)O)c1	IC50 [2]: 2.4 µM
–	4	CC(NCc1ccccc1CP(=O)(O)O)C(=O)O (stereo unspecified)	–
144	–	O=C(O)CNCCc1cccc(CP(=O)(O)O)c1	IC50 [4]: 13.7 µM
–	31	CC(NCc1cccc(CP(=O)(O)O)c1)C(=O)O (stereo unspecified)	–
–	0	CC(C)C(NCc1cccc(CP(=O)(O)O)c1)C(=O)O (stereo unspecified)	–
–	60	O=C(O)CNCCSCP(=O)(O)O	–
–	9	O=C(O)CNc1ccccc1/C=C/P(=O)(O)O	–
–	4	O=C(O)CNCC[S+]([O-])CP(=O)(O)O (stereo unspecified)	–
–	13	O=C(O)CNc1cccc(/C=C/CP(=O)(O)O)c1	–
> 250	–	O=C(O)CNc1ccccc1C(=O)O	–
–	48	O=C(O)CNc1ccccc1CP(=O)(O)O	–
59	–	O=C(O)CNCc1ccc(CP(=O)(O)O)cc1	IC50 [2]: 2.3 µM
–	5	O=C(O)CNc1cccc(CCCP(=O)(O)O)c1	–
137	–	N/C(=N\CC(=O)O)c1cccc(CP(=O)(O)O)c1	IC50 [7]: 18 µM
